Measurements published in ChEMBL document CHEMBL1127676, “Structure-activity relationships in a series of 5-[(2,5-dihydroxybenzyl)amino]salicylate inhibitors of EGF-receptor-associated tyrosine kinase: importance of additional hydrophobic aromatic interactions” (J Med Chem, 1994).

Experiments:
[1] = molecular target: T1, Epidermal growth factor receptor (Homo sapiens, UniProt P00533); test: Inhibitory potency against protein tyrosine kinase activity associated with EGFR was evaluated using ER 22 cell membrane
[2] = molecular target: T1, Epidermal growth factor receptor; details: ER 22; 10 uM
[3] = molecular target: T1, Epidermal growth factor receptor; details: ER 22; 10 uM; remark: listed apart in the source
[4] = molecular target: T1, Epidermal growth factor receptor; details: ER 22; 10 uM; remark: listed apart in the source
[5] = molecular target: T1, Epidermal growth factor receptor; details: ER 22; 100 uM
[6] = Inhibition of PKA(protein kinase-A)
Protein kinase C (PKC) = test: Inhibition of rat PKC(protein kinase-C); type: protein assay
Summary of the method: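 PKC partially purified from rat brain by DEAE-cellulose chromatography and assayed in vitro with a commercial PKC assay kit; inhibitors tested for inhibition of the kinase activity.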

[7] = molecular target: T1, Epidermal growth factor receptor; test: Inhibition of EGFR(epidermal growth factor receptor) autophosphorylation in ER22 cell membranes
[8] = molecular target: T1, Epidermal growth factor receptor; details: 20 uM
[9] = molecular target: T1, Epidermal growth factor receptor; details: ER 22; 10 uM; remark: listed apart in the source
[10] = molecular target: T1, Epidermal growth factor receptor; details: 5 uM

T1 sequence (P00533 whole entry): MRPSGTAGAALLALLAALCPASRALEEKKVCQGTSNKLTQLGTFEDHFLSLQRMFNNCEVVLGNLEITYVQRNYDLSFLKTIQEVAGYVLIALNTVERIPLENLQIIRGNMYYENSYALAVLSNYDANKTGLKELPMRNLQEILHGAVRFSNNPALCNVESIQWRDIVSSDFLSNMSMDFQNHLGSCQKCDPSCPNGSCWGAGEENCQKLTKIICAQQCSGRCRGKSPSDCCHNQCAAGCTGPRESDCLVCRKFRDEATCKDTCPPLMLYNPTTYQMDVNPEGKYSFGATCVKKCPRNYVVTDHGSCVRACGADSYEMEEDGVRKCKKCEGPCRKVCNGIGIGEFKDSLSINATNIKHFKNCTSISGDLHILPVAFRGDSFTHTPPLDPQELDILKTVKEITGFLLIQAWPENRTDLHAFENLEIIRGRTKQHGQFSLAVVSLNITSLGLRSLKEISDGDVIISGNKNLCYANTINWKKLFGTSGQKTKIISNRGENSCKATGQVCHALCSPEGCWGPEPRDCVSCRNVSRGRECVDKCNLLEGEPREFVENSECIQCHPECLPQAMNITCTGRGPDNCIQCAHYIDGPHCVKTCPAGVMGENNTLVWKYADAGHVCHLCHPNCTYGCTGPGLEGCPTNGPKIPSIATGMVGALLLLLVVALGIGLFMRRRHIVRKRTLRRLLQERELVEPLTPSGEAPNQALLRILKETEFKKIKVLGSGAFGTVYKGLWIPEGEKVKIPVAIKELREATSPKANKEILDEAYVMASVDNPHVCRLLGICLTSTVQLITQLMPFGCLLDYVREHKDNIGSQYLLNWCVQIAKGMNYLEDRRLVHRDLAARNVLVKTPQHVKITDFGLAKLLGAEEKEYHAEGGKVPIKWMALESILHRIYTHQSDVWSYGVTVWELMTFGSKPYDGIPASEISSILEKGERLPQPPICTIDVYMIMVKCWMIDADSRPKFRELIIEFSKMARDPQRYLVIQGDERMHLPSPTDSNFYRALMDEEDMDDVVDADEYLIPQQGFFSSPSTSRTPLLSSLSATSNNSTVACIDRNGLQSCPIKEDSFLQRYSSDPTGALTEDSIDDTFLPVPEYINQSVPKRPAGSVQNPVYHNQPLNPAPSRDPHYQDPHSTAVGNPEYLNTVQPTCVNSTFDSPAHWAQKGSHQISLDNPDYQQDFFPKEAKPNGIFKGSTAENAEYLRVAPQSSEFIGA

Row | SMILES | IC50 [1] [µM] | further results
1 | O=C(OCC1CCCCC1)c1cc(NCc2cc(O)ccc2O)ccc1O | 1.2 | –
2 | CC(C)(C)ONC(=O)Cc1cc(/N=C/c2cc(O)ccc2O)ccc1O | 31 | –
3 | CCOP(=O)(Cc1cc(/N=C/c2cc(O)ccc2O)ccc1O)OCC | > 100 | –
4 | CCOP(=O)(Cc1cc(NCc2cc(O)ccc2O)ccc1O)OCC | 4 | –
5 | COC(=O)Cc1cc(/N=C/c2cc(O)ccc2O)ccc1O | 100 | –
6 | O=C(O)Cc1cc(NCc2cc(O)ccc2O)ccc1O | 6 | –
7 | CCCCCCCCCCCCCCCCOC(=O)c1cc(NCc2cc(O)ccc2O)ccc1O | > 5 | –
8 | CC(C)CCCC(C)CCOC(=O)c1cc(/N=C/c2cc(O)ccc2O)ccc1O (centres undefined) | – | inhibition [2]: 20%
9 | CCOC(=O)c1cc(/N=C/c2cc(O)ccc2O)ccc1O | 50 | –
10 | CC(CCOC(=O)c1cc(/N=C/c2cc(O)ccc2O)ccc1O)CC(C)(C)C (centres undefined) | – | inhibition [3]: 20%
11 | CC(C)(C)CCOC(=O)c1cc(/N=C/c2cc(O)ccc2O)ccc1O | – | inhibition [4]: 10%
12 | COC(=O)c1cc(/N=C/c2cc(O)ccc2O)ccc1O | – | inhibition [5]: 56%
13 | O=P(O)(O)Cc1cc(NCc2cc(O)ccc2O)ccc1O | 3 | –
14 | CONC(=O)c1cc(/N=C/c2cc(O)ccc2O)ccc1O | 27 | –
15 | O=C(O)c1cc(NCc2cc(O)ccc2O)ccc1O [LAVENDUSTIN C] | – | IC50 [6]: > 100 µM; IC50 (Protein kinase C (PKC)): > 100 µM
16 | O=C(OCCC12C[C@H]3C[C@@H](C1)C[C@@H](C2)C3)c1cc(NCc2cc(O)ccc2O)ccc1O | > 5 | –
17 | CC(C)(C)ONC(=O)c1cc(/N=C/c2cc(O)ccc2O)ccc1O | – | inhibition [3]: 20%

Row | SMILES | IC50 [1] [µM] | further results
18 | O=C(OC/C=C/c1ccccc1)c1cc(NCc2cc(O)ccc2O)ccc1O | 1.3 | –
19 | O=C(O)c1cc(/N=C/c2cc(O)ccc2O)ccc1O | 5 | –
20 | CCOC(=O)Cc1cc(NCc2cc(O)ccc2O)ccc1O | 7 | –
21 | CC(C)c1ccc(COC(=O)c2cc(NCc3cc(O)ccc3O)ccc2O)cc1 | 1 | –
22 | CC(COC(=O)c1cc(/N=C/c2cc(O)ccc2O)ccc1O)CC(C)(C)C (centres undefined) | > 10 | –
23 | Cc1cc(C)cc(COC(=O)c2cc(NCc3cc(O)ccc3O)ccc2O)c1 | 3 | –
24 | O=C(Oc1ccc(-c2ccccc2)cc1)c1cc(NCc2cc(O)ccc2O)ccc1O | 5 | –
25 | COC(=O)Cc1cc(NCc2cc(O)ccc2O)ccc1O | 3 | –
26 | CC(C)(C)OC(=O)c1cc(/N=C/c2cc(O)ccc2O)ccc1O | – | inhibition [3]: 15%
27 | CCOC(=O)Cc1cc(/N=C/c2cc(O)ccc2O)ccc1O | 100 | –
28 | CC(C)CCCC(C)CCOC(=O)c1cc(NCc2cc(O)ccc2O)ccc1O (centres undefined) | 7 | IC50 [7]: 25 µM; IC50 [6]: 10 µM
29 | CC(C)(C)ONC(=O)Cc1cc(NCc2cc(O)ccc2O)ccc1O | 5 | –
30 | CC(CCOC(=O)c1cc(NCc2cc(O)ccc2O)ccc1O)CC(C)(C)C (centres undefined) | > 1 | –
31 | O=C(Cc1cc(/N=C/c2cc(O)ccc2O)ccc1O)NOCc1ccccc1 | 50 | –
32 | CC(COC(=O)c1cc(NCc2cc(O)ccc2O)ccc1O)CC(C)(C)C (centres undefined) | ~4 | IC50 [7]: 8 µM; IC50 [6]: 10 µM; IC50 (Protein kinase C (PKC)): 300 µM
33 | O=C(NOCc1ccccc1)c1cc(/N=C/c2cc(O)ccc2O)ccc1O | – | inhibition [9]: 8%; inhibition [10]: 43%
34 | O=C(O)Cc1cc(/N=C/c2cc(O)ccc2O)ccc1O | 35 | –

More lines, main results first:

Row | IC50 [1] [µM] | SMILES | further results
35 | 0.11 | O=C(Oc1cccc2ccccc12)c1cc(NCc2cc(O)ccc2O)ccc1O | –
36 | 0.4 | CC(CCOC(=O)c1cc(NCc2cc(O)ccc2O)ccc1O)c1ccccc1 (centres undefined) | –
37 | 0.4 | O=C(NO)c1cc(NCc2cc(O)ccc2O)ccc1O | –
38 | 0.08 | O=C(OCc1ccccc1)c1cc(NCc2cc(O)ccc2O)ccc1O | –
39 | 0.4 | CCOC(=O)c1cc(NCc2cc(O)ccc2O)ccc1O | –
40 | 1 | O=C(Cc1cc(NCc2cc(O)ccc2O)ccc1O)NOCc1ccccc1 | –
41 | 0.7 | CC(C)(C)CCOC(=O)c1cc(NCc2cc(O)ccc2O)ccc1O | –
42 | 0.03 | O=C(OCCCc1ccccc1)c1cc(NCc2cc(O)ccc2O)ccc1O | IC50 [7]: 0.7 µM; IC50 [6]: 11 µM; IC50 (Protein kinase C (PKC)): > 20 µM
43 | 1 | CC(C)(C)OC(=O)c1cc(NCc2cc(O)ccc2O)ccc1O | –
44 | 0.09 | O=C(Oc1ccc2ccccc2c1)c1cc(NCc2cc(O)ccc2O)ccc1O | –
45 | 0.36 | CC(COC(=O)c1cc(NCc2cc(O)ccc2O)ccc1O)Cc1ccccc1 (centres undefined) | –
46 | 0.05 | O=C(NOCc1ccccc1)c1cc(NCc2cc(O)ccc2O)ccc1O | –
47 | 0.07 | O=C(Oc1ccccc1)c1cc(NCc2cc(O)ccc2O)ccc1O | –
48 | 0.1 | CC(C)(C)ONC(=O)c1cc(NCc2cc(O)ccc2O)ccc1O | inhibition [8]: 35%
49 | 0.3 | CONC(=O)c1cc(NCc2cc(O)ccc2O)ccc1O | –
50 | 0.13 | O=C(OCCc1ccccc1)c1cc(NCc2cc(O)ccc2O)ccc1O | IC50 [7]: 0.2 µM; IC50 [6]: 4 µM
51 | 0.09 | O=C(Oc1cccc(O)c1)c1cc(NCc2cc(O)ccc2O)ccc1O | –
52 | 0.4 | O=C(OCCCCc1ccccc1)c1cc(NCc2cc(O)ccc2O)ccc1O | –
53 | 0.6 | COC(=O)c1cc(NCc2cc(O)ccc2O)ccc1O | IC50 [7]: 1 µM; IC50 [6]: 150 µM; IC50 (Protein kinase C (PKC)): 400 µM
